Data from ChEMBL document CHEMBL4004831, “Naphthalene diimide-polyamine hybrids as antiproliferative agents: Focus on the architecture of the polyamine chains” (Eur J Med Chem, 2017).

Legend:
HCT-116 = test: Growth inhibition of human HCT116 cells incubated for 48 hrs by sulforhodamine B assay; assay type: functional; details: HCT-116, 48 h
RPMI-8226 = test: Growth inhibition of human RPMI8226 cells incubated for 48 hrs by sulforhodamine B assay; assay type: functional; details: RPMI-8226, 48 h
OVCAR-3 = test: Growth inhibition of human OVCAR3 cells incubated for 48 hrs by sulforhodamine B assay; assay type: functional; details: OVCAR-3, 48 h
HOP-62 = test: Growth inhibition of human HOP62 cells incubated for 48 hrs by sulforhodamine B assay; assay type: functional; details: HOP-62, 48 h
SNB-19 = test: Growth inhibition of human SNB19 cells incubated for 48 hrs by sulforhodamine B assay; assay type: functional; details: SNB-19, 48 h
HCC 2998 = test: Growth inhibition of human HCC2998 cells incubated for 48 hrs by sulforhodamine B assay; assay type: functional; details: HCC 2998, 48 h
CCRF-CEM = test: Growth inhibition of human CCRF-CEM cells incubated for 48 hrs by sulforhodamine B assay; assay type: functional
HCT-15 = test: Growth inhibition of human HCT15 cells incubated for 48 hrs by sulforhodamine B assay; assay type: functional; details: HCT-15, 48 h
SK-MEL-2 = test: Growth inhibition of human SK-MEL-2 cells incubated for 48 hrs by sulforhodamine B assay; assay type: functional; details: SK-MEL-2, 48 h
CAKI-1 = test: Growth inhibition of human Caki1 cells incubated for 48 hrs by sulforhodamine B assay; assay type: functional; details: CAKI-1, 48 h
MDA-MB-231 = test: Growth inhibition of human MDA-MB-231 cells incubated for 48 hrs by sulforhodamine B assay; assay type: functional; details: MDA-MB-231, 48 h
SNB-75 = test: Growth inhibition of human SNB75 cells incubated for 48 hrs by sulforhodamine B assay; assay type: functional; details: SNB-75, 48 h
KM12 = test: Growth inhibition of human KM12 cells incubated for 48 hrs by sulforhodamine B assay; assay type: functional; details: KM12, 48 h
A498 = test: Growth inhibition of human A498 cells incubated for 48 hrs by sulforhodamine B assay; assay type: functional; details: A498, 48 h
[1] = Stabilization of 5'Dabcyl/3'FAM labeled duplex DNA (unknown origin) assessed as increase in melting temperature at 2.5 uM pretreated for 5 mins at 30 degreeC followed by 5 mins incubation at 95 degreeC by fluorescence assay
How it was run: (§1)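 FRET melting in LiP buffer (10 mM LiOH, 50 mM KCl, pH 7.0 with H3PO4), ex 488 nm, em 520 nm. Samples were held 5 min at 30 °C, heated at 1 °C/min to 95 °C, held 5 min, then re-annealed. Tm came from first derivatives; ΔTm = shift with ligand at 2.5; at least three runs.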

MDA-MB-468 = test: Growth inhibition of human MDA-MB-468 cells incubated for 48 hrs by sulforhodamine B assay; assay type: functional; details: MDA-MB-468, 48 h
NCI/ADR-RES = test: Growth inhibition of human NCI-ADR-RES cells incubated for 48 hrs by sulforhodamine B assay; assay type: functional
Homo sapiens = organism: Homo sapiens; test: Stabilization of 5'Dabcyl/3'FAM labeled human telomeric sequence G-quadruplex DNA assessed as increase in melting temperature at 2.5 uM pretreated for 5 mins at 30 degreeC followed by 5 mins incubation at 95 degreeC by fluorescence assay; how it was run: as §1
NCI-H460 = test: Growth inhibition of human NCI-H460 cells incubated for 48 hrs by sulforhodamine B assay; assay type: functional; details: NCI-H460, 48 h
ACHN = test: Growth inhibition of human ACHN cells incubated for 48 hrs by sulforhodamine B assay; assay type: functional
SF-539 = test: Growth inhibition of human SF539 cells incubated for 48 hrs by sulforhodamine B assay; assay type: functional; details: SF-539, 48 h
BT-549 = test: Growth inhibition of human BT549 cells incubated for 48 hrs by sulforhodamine B assay; assay type: functional; details: BT-549, 48 h
RXF 393 = test: Growth inhibition of human RXF393 cells incubated for 48 hrs by sulforhodamine B assay; assay type: functional; details: RXF 393, 48 h
TK-10 = test: Growth inhibition of human TK10 cells incubated for 48 hrs by sulforhodamine B assay; assay type: functional; details: TK-10, 48 h
SW-620 = test: Growth inhibition of human SW620 cells incubated for 48 hrs by sulforhodamine B assay; assay type: functional; details: SW-620, 48 h
SN12C = test: Growth inhibition of human SN12C cells incubated for 48 hrs by sulforhodamine B assay; assay type: functional
LOX IMVI = test: Growth inhibition of human LOXIMVI cells incubated for 48 hrs by sulforhodamine B assay; assay type: functional
786-0 = test: Growth inhibition of human 786-0 cells incubated for 48 hrs by sulforhodamine B assay; assay type: functional; details: 786-0, 48 h
NCI-H23 = test: Growth inhibition of human NCI-H23 cells incubated for 48 hrs by sulforhodamine B assay; assay type: functional; details: NCI-H23, 48 h
OVCAR-5 = test: Growth inhibition of human OVCAR5 cells incubated for 48 hrs by sulforhodamine B assay; assay type: functional; details: OVCAR-5, 48 h
COLO 205 = test: Growth inhibition of human COLO205 cells incubated for 48 hrs by sulforhodamine B assay; assay type: functional; details: COLO 205, 48 h
SK-OV-3 = test: Growth inhibition of human SKOV3 cells incubated for 48 hrs by sulforhodamine B assay; assay type: functional; details: SK-OV-3, 48 h
A549 = test: Growth inhibition of human A549/ATCC cells incubated for 48 hrs by sulforhodamine B assay; assay type: functional; details: A549, 48 h
MDA-MB-435 = test: Growth inhibition of human MDA-MB-435 cells incubated for 48 hrs by sulforhodamine B assay; assay type: functional; details: MDA-MB-435, 48 h
M14 = test: Growth inhibition of human M14 cells incubated for 48 hrs by sulforhodamine B assay; assay type: functional; details: M14, 48 h
DU-145 = test: Growth inhibition of human DU145 cells incubated for 48 hrs by sulforhodamine B assay; assay type: functional; details: DU-145, 48 h
SR = test: Growth inhibition of human SR cells incubated for 48 hrs by sulforhodamine B assay; assay type: functional
SF-295 = test: Growth inhibition of human SF295 cells incubated for 48 hrs by sulforhodamine B assay; assay type: functional; details: SF-295, 48 h
T47D = test: Growth inhibition of human T47D cells incubated for 48 hrs by sulforhodamine B assay; assay type: functional
K562 = test: Growth inhibition of human K562 cells incubated for 48 hrs by sulforhodamine B assay; assay type: functional; details: K562, 48 h
NCI-H522 = test: Growth inhibition of human NCI-H522 cells incubated for 48 hrs by sulforhodamine B assay; assay type: functional; details: NCI-H522, 48 h
SF-268 = test: Growth inhibition of human SF268 cells incubated for 48 hrs by sulforhodamine B assay; assay type: functional; details: SF-268, 48 h
UO-31 = test: Growth inhibition of human UO31 cells incubated for 48 hrs by sulforhodamine B assay; assay type: functional; details: UO-31, 48 h
NCI-H322M = test: Growth inhibition of human NCI-H322M cells incubated for 48 hrs by sulforhodamine B assay; assay type: functional
EKVX = test: Growth inhibition of human EKVX cells incubated for 48 hrs by sulforhodamine B assay; assay type: functional

Compound: COc1ccccc1CNCCCN1C(=O)c2ccc3c4c(ccc(c24)C1=O)C(=O)N(CCCN)C3=O
- GI50 (HCT-116): 394 nM
- GI50 (RPMI-8226): 1110 nM
- GI50 (OVCAR-3): 301 nM
- GI50 (HOP-62): 1240 nM
- GI50 (SNB-19): 1510 nM
- GI50 (HCC 2998): 1860 nM
- GI50 (CCRF-CEM): 433 nM
- GI50 (HCT-15): 1410 nM
- GI50 (SK-MEL-2): 1440 nM
- GI50 (CAKI-1): 1760 nM
- GI50 (MDA-MB-231): 1590 nM
- GI50 (SNB-75): 1580 nM
- GI50 (KM12): 1620 nM
- GI50 (A498): 1540 nM
- ΔTm [1]: 6.7 °C
- GI50 (MDA-MB-468): 406 nM
- GI50 (NCI/ADR-RES): 2900 nM
- ΔTm (Homo sapiens): 1.4 °C
- GI50 (NCI-H460): 524 nM
- GI50 (ACHN): 1660 nM
- GI50 (SF-539): 1300 nM
- GI50 (BT-549): 1660 nM
- GI50 (RXF 393): 377 nM
- GI50 (TK-10): 1640 nM
- GI50 (SW-620): 442 nM
- GI50 (SN12C): 1170 nM
- GI50 (LOX IMVI): 526 nM
- GI50 (786-0): 1940 nM
- GI50 (NCI-H23): 1340 nM
- GI50 (OVCAR-5): 1950 nM
- GI50 (COLO 205): 570 nM
- GI50 (SK-OV-3): 2670 nM
- GI50 (A549): 1760 nM
- GI50 (MDA-MB-435): 196 nM
- GI50 (M14): 1060 nM
- GI50 (DU-145): 1380 nM
- GI50 (SR): 167 nM
- GI50 (SF-295): 1430 nM
- GI50 (T47D): 1170 nM
- GI50 (K562): 1090 nM
- GI50 (NCI-H522): 1570 nM
- GI50 (SF-268): 1230 nM
- GI50 (UO-31): 1500 nM
- GI50 (NCI-H322M): 1660 nM

Compound: COc1ccccc1CNCCCN1C(=O)c2ccc3c4c(ccc(c24)C1=O)C(=O)N(CCCNCCCCN)C3=O
- GI50 (HCT-116): 185 nM
- GI50 (RPMI-8226): 394 nM
- GI50 (OVCAR-3): 293 nM
- GI50 (HOP-62): 290 nM
- GI50 (EKVX): 866 nM
- GI50 (SNB-19): 292 nM
- GI50 (HCC 2998): 149 nM
- GI50 (CCRF-CEM): 275 nM
- GI50 (HCT-15): 165 nM
- GI50 (SK-MEL-2): 223 nM
- GI50 (CAKI-1): 198 nM
- GI50 (MDA-MB-231): 204 nM
- GI50 (SNB-75): 304 nM
- GI50 (KM12): 324 nM
- GI50 (A498): 619 nM
- ΔTm [1]: 12.2 °C
- GI50 (MDA-MB-468): 85 nM
- GI50 (NCI/ADR-RES): 366 nM
- ΔTm (Homo sapiens): 29 °C
- GI50 (NCI-H460): 313 nM
- GI50 (ACHN): 535 nM
- GI50 (SF-539): 280 nM
- GI50 (BT-549): 1180 nM
- GI50 (RXF 393): 582 nM
- GI50 (SW-620): 155 nM
- GI50 (SN12C): 280 nM
- GI50 (LOX IMVI): 188 nM
- GI50 (786-0): 616 nM
- GI50 (NCI-H23): 193 nM
- GI50 (OVCAR-5): 944 nM
- GI50 (COLO 205): 110 nM
- GI50 (SK-OV-3): 290 nM
- GI50 (A549): 258 nM
- GI50 (MDA-MB-435): 184 nM
- GI50 (M14): 343 nM
- GI50 (DU-145): 853 nM
- GI50 (SR): 76 nM
- GI50 (SF-295): 448 nM
- GI50 (T47D): 215 nM
- GI50 (K562): 281 nM
- GI50 (NCI-H522): 172 nM
- GI50 (SF-268): 268 nM
- GI50 (UO-31): 1860 nM

Compound: CNCCCNCCCCNCCCN1C(=O)c2ccc3c4c(ccc(c24)C1=O)C(=O)N(CCCNCc1ccccc1OC)C3=O
- GI50 (HCT-116): 2040 nM
- GI50 (RPMI-8226): 3000 nM
- GI50 (OVCAR-3): 2930 nM
- GI50 (HOP-62): 2330 nM
- GI50 (SNB-19): 3790 nM
- GI50 (HCC 2998): 3120 nM
- GI50 (CCRF-CEM): 2770 nM
- GI50 (HCT-15): 4270 nM
- GI50 (SK-MEL-2): 4460 nM
- GI50 (CAKI-1): 2250 nM
- GI50 (MDA-MB-231): 4630 nM
- GI50 (SNB-75): 1050 nM
- GI50 (KM12): 2750 nM
- GI50 (A498): 1780 nM
- ΔTm [1]: 17.1 °C
- GI50 (MDA-MB-468): 1890 nM
- GI50 (NCI/ADR-RES): 7090 nM
- ΔTm (Homo sapiens): 26.1 °C
- GI50 (NCI-H460): 2530 nM
- GI50 (ACHN): 2860 nM
- GI50 (SF-539): 2040 nM
- GI50 (BT-549): 3400 nM
- GI50 (RXF 393): 3820 nM
- GI50 (TK-10): 4080 nM
- GI50 (SW-620): 2160 nM
- GI50 (SN12C): 2950 nM
- GI50 (LOX IMVI): 3030 nM
- GI50 (786-0): 3360 nM
- GI50 (NCI-H23): 2990 nM
- GI50 (OVCAR-5): 5350 nM
- GI50 (COLO 205): 1380 nM
- GI50 (SK-OV-3): 6190 nM
- GI50 (A549): 3450 nM
- GI50 (MDA-MB-435): 795 nM
- GI50 (M14): 2630 nM
- GI50 (DU-145): 5090 nM
- GI50 (SR): 4420 nM
- GI50 (SF-295): 1330 nM
- GI50 (T47D): 342 nM
- GI50 (K562): 2780 nM
- GI50 (NCI-H522): 5620 nM
- GI50 (SF-268): 3510 nM
- GI50 (UO-31): 4310 nM
- GI50 (NCI-H322M): 2210 nM
